The list is not random: actives were taken first. Their share in the collection is about 1.5%.
FID counter = displaces DNA intercalator in HCV helicase counter-screen | DNA fluorescent intercalator displacement, fluorescence | inhibition, % at 7.9 µM | 290,000 tested, 0.17% active; in the data active means inhibition above about 37%;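 further: 0% = vehicle and 100% = reference compound; higher means more ethidium bromide displaced from hairpin DNA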
core dimer inh = blocks dimerization of HCV core protein. TR-FRET GST/Flag-core106 dimerization, 1536-well. inhibition, % at 5 µM. 300,000 tested, 0.33% active. AID 1899;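 active means inhibition above the mean of all tested compounds plus 3 SD, set per screening campaign, cut at about 45% in these data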
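Assay system: Tagged HCV core106 pair (GST and Flag) | Buffer or medium: KF-containing HEPES buffer, pH 7.45, DTT, CHAPS, BSA | Also added: Eu donor and XL665 acceptor anti-tag antibodies | Dosing: One concentration, 5 µM, in 0.5% DMSO | Timing: 4 h at 22.5 °C | Technique: TR-FRET 671 and 617 nm emission | Repeats: Singlicate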
CendR NRP1 mod = alters CendR peptide binding to human NRP-1. 360,000 tested, 0.85% active. O14786. inhibition, % at 25 µM. FAM-RPARPAR peptide binding to NRP-1, fluorescence polarization;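 active means inhibition or corrected inhibition above about 18%, plus a signal ratio from 0.5 to 1.5, limit read from the data, passing the limit was not always enough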
MEX-5 binding = C. elegans MEX-5 TCR-2 RNA binding activity | Q9XUB2 | MEX-5/FITC-TCR2 RNA binding, fluorescence polarization; hits give low values | activity score (negative = inhibition of binding), % at 10 µM | 300,000 tested, 0.38% active;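 active means inhibition past about -25% in most replicates, and total fluorescence under double the plate's negative control median, limit read from the data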;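 further: 0% = DMSO and -100% = 5 µM competing unlabeled TCR2 RNA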
Target sequence (Q9XUB2 whole entry, looked up): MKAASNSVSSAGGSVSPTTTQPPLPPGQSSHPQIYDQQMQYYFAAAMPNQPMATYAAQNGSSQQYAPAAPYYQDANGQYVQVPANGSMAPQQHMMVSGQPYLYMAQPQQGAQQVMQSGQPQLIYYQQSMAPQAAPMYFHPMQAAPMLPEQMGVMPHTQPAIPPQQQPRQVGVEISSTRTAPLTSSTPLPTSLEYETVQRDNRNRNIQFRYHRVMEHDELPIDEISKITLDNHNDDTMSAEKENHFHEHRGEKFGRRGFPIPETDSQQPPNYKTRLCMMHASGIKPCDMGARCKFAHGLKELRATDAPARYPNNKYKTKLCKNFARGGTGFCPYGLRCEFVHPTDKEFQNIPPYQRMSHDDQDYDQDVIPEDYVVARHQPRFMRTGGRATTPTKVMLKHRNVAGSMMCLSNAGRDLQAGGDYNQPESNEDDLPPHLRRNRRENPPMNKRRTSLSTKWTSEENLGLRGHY
Starred values were filed as active, the others as inactive; x = not tested or not shown; ! = a repeat was not active.

SMILES	FID counter	core dimer inh	CendR NRP1 mod	MEX-5 binding
Cc1ccccc1C1=N/C(=C/c2cccs2)C(=O)O1	-3	10	4	-27*
COc1cc2c(cc1OC)-c1c(OC)c(OC)cc3ccnc(c13)C2=O	-9	-35	4	-57*
O=C1CC(c2ccc(O)cc2)Oc2cc(O)cc(O)c21 (stereo unspecified)	-3	-7	0	3
CN(C)c1ccc(/C=N/N(CCO)C2=NS(=O)(=O)c3ccccc32)cc1	-25	-17	142	94
O=c1oc(-c2ccccc2)nc2sc3c(c12)CCC3	5	59*	-8	-1
Nc1[nH]c(C(=O)c2ccccc2)c(-c2c(F)cccc2F)c1C(=O)c1ccc(Cl)c(Cl)c1	x	x	-11	x
S=C(Nc1ccc2nsnc2c1)N1CCCCCC1	-1	-17	45*	-5
COC(=O)CCCC1=CC2=CC(=O)C(C)(O)C(=O)C2=CO1 (stereo unspecified)	x	24	x	-39*
COc1cccc(C(NC(C)=O)c2nc(-c3ccc(C)c(C)c3)cs2)c1 (stereo unspecified)	x	x	34*	x
CC(OC(=O)c1ccc(=O)n(Cc2ccccc2)n1)C(=O)Nc1cccc(Cl)c1 (stereo unspecified)	x	5	17*	0
Cc1nc(NCc2ccco2)c2cn[nH]c2n1	x	x	28*	x
COc1ccc(S(=O)(=O)Nc2cc(SCC(=O)O)c(O)c3ccccc23)cc1	-10	-16	6	-53*
CC(C)CC(C(=O)O)C(C)CC(=O)Nc1ccn(-c2ccccc2)n1 (stereo unspecified)	-27	-1	-1	-1
CC(C)Nc1nc(NCc2ccccc2)c2sccc2n1	x	x	0	x
CC(C)n1ncc2c(C(=O)Nc3ccc(S(N)(=O)=O)cc3)cc(C3CC3)nc21	x	x	46*	x
Cn1c(N=Nc2ccc(N3CCOCC3)cc2)[n+](C)c2ccccc21	59*	x	6	-31*
CCCCn1c(O)c(/C=C2\C=Nc3ccccc32)c(=O)[nH]c1=O	4	1	-31	-31*
CCc1ccc(S(=O)(=O)/N=C2\C=C(Nc3ccc(O)cc3)C(=O)c3ccccc32)cc1	33	-3	16	0
COc1ccc(Nc2nc3c(C)cccc3cc2C#N)cc1	2	16	38*	-2
N=c1c(C(=O)NCCN2CCOCC2)cc2c(=O)n3ccccc3nc2n1CCCN1CCOCC1	76*	-7	6	1
Cc1ccc(NC(=S)N/C(=N/S(=O)(=O)c2ccccc2)c2ccccc2)cc1	-15	10	22*!	-1
CN(Cc1ccc(Cl)cc1)C(C(=O)NC1CCCCC1)c1cc2ccccc2o1 (stereo unspecified)	x	x	-3	x
COc1ccc(/C=C2/CCCC(C(=O)C(F)(F)F)=C2O)cc1OC	-8	0	18	4
CCN(CC)CCNc1ccnc2cc(Cl)ccc12	48*	-4	4	1
COc1ccc(N=Nc2nc3ccc(Br)cc3n2C)cc1	-9	0	84	-50*
SMILES	FID counter	core dimer inh	CendR NRP1 mod	MEX-5 binding
O=C(NC1CCCC1)C(C1CC1)n1c(-c2ccncc2)nc2ccccc21 (stereo unspecified)	x	x	16	x
CCOC(=O)c1c(CC(C)C)csc1NC(C)=O	-4	-4	-6	-1
CN1CCN(S(=O)(=O)c2ccc(F)cc2)CC1	x	x	7	x
Nc1c(C(=O)N/N=C/c2cccnc2)oc2nc(-c3ccccc3)cc(-c3ccco3)c12	-13	5	-60	-37*
Cc1cc(NC(=O)CO/N=C/c2ccc3c(c2)OCO3)ccc1Br	-1	1	5	1
COc1ccc(CC(=O)NCc2n[nH]c(=S)n2-c2ccc(F)cc2)cc1	-9	-4	1	1
c1ccc(CN2CCC(Nc3nc(-c4ccccc4)nc4ccccc34)CC2)cc1	42*	-1	-15	1
Cc1ccc2nc3c(cc(C(=O)NCCc4ccccc4)c(=N)n3CCN3CCOCC3)c(=O)n2c1	-16	9	-3	-1
CN(CC(=O)Nc1cccc(F)c1)C(=O)c1cccc(-n2cccc2)c1	x	64*	-23	0
S=c1nc(SCc2ccccc2)[nH]c2ccccc12	-10	65*	-4	-2
C#CCOCCOCCOCCNc1nc(N2CCOCC2)nc(N2CCN(C(=O)[C@H](Cc3ccc(O)cc3)n3cc([C@@H](N)C(C)CC)nn3)CC2)n1 (stereo partly specified)	19	4	0	0
O=C(NCC(=O)N1CCC(Cc2ccccc2)CC1)c1ccccc1F	x	x	32*	x
CCOC(=O)N1CCN(C(=O)C2CCN(S(=O)(=O)c3ccc(OCC)cc3)CC2)CC1	-48	-3	26*	-2
O=C(NCCCN1CCCC1=O)Nc1ccc(Cl)cc1Cl	-8	5	13	-1
CCN(CC)C(=O)Cn1cc(S(=O)(=O)CC(=O)NCCc2ccccc2)c2ccccc21	-46	0	10	0
C#CCOCCOCCOCCNc1nc(N2CCN(C(=O)C([C@@H](C)CC)n3cc(C(N)CC(C)C)nn3)CC2)nc(N2CCN(C(=O)[C@H](CCC(=O)O)n3cc(C(N)Cc4ccc(O)cc4)nn3)CC2)n1 (stereo partly specified)	16	1	10	3
O=C(Nc1ccccc1)C1Cc2c(-c3ccc4c(c3)OCO4)ccnc2O1 (stereo unspecified)	x	x	1	x
CC(=O)OC1C(=O)N(Cc2ccccc2)C1c1ccc(C)cc1 (stereo unspecified)	x	x	-7	x
Cc1noc(C)c1-c1ccc(C(=O)Nc2ccccc2)c2occc12	x	x	-11	x
CN1C(=S)SC(N(O)C(=O)Nc2cccc3ccccc23)C1(C)C (stereo unspecified)	10	-8	31*	1
CC1Cc2ccccc2N1Cc1nc2scc(-c3cccs3)c2c(=O)[nH]1 (stereo unspecified)	-12	55*	-10	4
Cc1cc(Br)cn2c(Cc3ccsc3)c(C(C)(C)C)nc12	x	x	49*	x
O=C(COc1ccc2c3c(c(=O)oc2c1)CCC3)NCCN1CCOCC1	3	-3	8	1

From PubChem
